Experimental data taken from ChEMBL document CHEMBL1821590, “Novel dihydropyrimidines and its pyrazole derivatives: synthesis and pharmacological screening” (Eur J Med Chem, 2011).
≈ marks a conversion by molar mass, not a printed value.

What was measured:
Type in all cases: functional
[1] = Antioxidant activity assessed as nitric oxide radical scavenging activity after 150 mins
Procedure, shortened: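 10 mM sodium nitroprusside (4 mL), PBS pH 7.4 (1 mL) and sample or ascorbic acid in DMSO (1 mL, 12.5–100 µg/mL), incubated 150 min at 25 °C. Nitrite detected with sulphanilic acid (5 min) then naphthylethylenediamine (30 min, diffused light). Read at […]. Triplicate. % inhibition = [1 − (Vt/Vc)] × 100. IC50 derived from it.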

[2] = Antioxidant activity assessed as hydrogen peroxide scavenging activity after 10 mins
Procedure, shortened: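 H2O2 (20 mM) in PBS pH 7.4. 1 mL of sample or ascorbic acid in methanol (12.5–100 µg/mL) added to 2 mL H2O2 solution. A230 read after 10 min. % inhibition = [1 − (Vt/Vc)] × 100. Triplicate, averaged. IC50 derived from % inhibition across concentrations.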

[3] = Antioxidant activity assessed as inhibition of lipid peroxidation using egg lecithin liposomes incubated for 1 hr
Procedure, shortened: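 Egg lecithin (3 mg/mL, phosphate buffer pH 7.4) sonicated 10 min to form liposomes. Sample or ascorbic acid (12.5–100 µg/mL) added. Peroxidation induced with FeCl3 and L-ascorbic acid, 1 h at 37 °C. Stopped with HCl/TCA/TBA/BHA, boiled 15 min, centrifuged, supernatant read at 532 nm. Triplicate. % inhibition vs control. IC50 derived.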

[4] = Antioxidant activity assessed as potassium ferricyanide ion reducing power after 20 mins
Procedure, shortened: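 Oyaizu method. Samples or ascorbic acid in DMF (12.5–100 µg/mL) mixed with 0.2 M phosphate buffer pH 6.6 and 1% potassium ferricyanide, 20 min at 50 °C. 10% TCA added, centrifuged. Supernatant mixed with water and 0.1% FeCl3, read at 700 nm. % = [(Vt/Vc) − 1] × 100. IC50 derived.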

[5] = Antiinflammatory activity assessed as inhibition of albumin denaturation at 100 ug/ml by UV-visible spectrophotometry
Procedure, shortened: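 Compounds dissolved in minimal DMF, diluted in PBS pH 7.4 (final DMF <2.5%). 1 mL test solution (100 µg/mL) plus 1 mL 1% albumin in PBS, 15 min at 27 ± 1 °C, then heated 10 min at 60 ± 1 °C. After cooling, turbidity read at 660 nm. % inhibition = [(Vt/Vc) − 1] × 100 against a no-drug control. Triplicate, averaged. Diclofenac standard.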

Metaphire posthuma [6] = test: Anthelmintic activity against Pheretima posthuma assessed as time taken for complete parasite paralysis at 0.1% w/v
Procedure, shortened: (§1)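 Earthworms (Pheretima posthuma) exposed to test solutions at 0.1, 0.2 and 0.5% w/v; time in minutes to complete paralysis (worms motionless) recorded. Albendazole as standard. Mean of three determinations ± S.D.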

Metaphire posthuma [7] = test: Anthelmintic activity against Pheretima posthuma assessed as time taken for complete parasite paralysis at 0.2% w/v; procedure, shortened: as §1
Metaphire posthuma [8] = test: Anthelmintic activity against Pheretima posthuma assessed as time taken for complete parasite paralysis at 0.5% w/v; procedure, shortened: as §1
Metaphire posthuma [9] = test: Anthelmintic activity against Pheretima posthuma assessed as time taken for parasite death at 0.1% w/v
Procedure, shortened: (§2)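 Earthworms (Pheretima posthuma, spelled Perituma posthuma in text) exposed to test compounds at 0.1, 0.2 and 0.5% w/v. Albendazole served as standard, with an untreated control. Paralysis was recorded as the time until worms became motionless, then time to death was recorded, in minutes. Each value is the mean of three determinations with S.D.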

Metaphire posthuma [10] = test: Anthelmintic activity against Pheretima posthuma assessed as time taken for parasite death at 0.2% w/v; procedure, shortened: as §2
Metaphire posthuma [11] = test: Anthelmintic activity against Pheretima posthuma assessed as time taken for parasite death at 0.5% w/v; procedure, shortened: as §2
Bacillus subtilis [12] = test: Antimicrobial activity against Bacillus subtilis at 25 ug/ml by agar plate diffusion technique; details: read-out: IZ
Procedure, shortened: (§3)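 Agar plate diffusion against E. coli, P. aeruginosa, S. aureus and B. subtilis, with compounds at 25, 50 and 100 µg/mL. Streptomycin as standard.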

Bacillus subtilis [13] = test: Antimicrobial activity against Bacillus subtilis at 50 ug/ml by agar plate diffusion technique; details: read-out: IZ; procedure, shortened: as §3
Bacillus subtilis [14] = test: Antimicrobial activity against Bacillus subtilis at 100 ug/ml by agar plate diffusion technique; details: read-out: IZ; procedure, shortened: as §3
Staphylococcus aureus [15] = test: Antimicrobial activity against Staphylococcus aureus at 25 ug/ml by agar plate diffusion technique; details: read-out: IZ; procedure, shortened: as §3
Staphylococcus aureus [16] = test: Antimicrobial activity against Staphylococcus aureus at 50 ug/ml by agar plate diffusion technique; details: read-out: IZ; procedure, shortened: as §3
Staphylococcus aureus [17] = test: Antimicrobial activity against Staphylococcus aureus at 100 ug/ml by agar plate diffusion technique; details: read-out: IZ; procedure, shortened: as §3
Candida albicans [18] = test: Antimicrobial activity against Candida albicans at 25 ug/ml by paper disc method; details: read-out: IZ
Procedure, shortened: (§4)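 Paper disc method against A. niger and C. albicans, with compounds at 25, 50 and 100 µg/mL. Amphotericin-B as standard.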

Candida albicans [19] = test: Antimicrobial activity against Candida albicans at 50 ug/ml by paper disc method; details: read-out: IZ; procedure, shortened: as §4
Candida albicans [20] = test: Antimicrobial activity against Candida albicans at 100 ug/ml by paper disc method; details: read-out: IZ; procedure, shortened: as §4
Aspergillus niger [21] = test: Antimicrobial activity against Aspergillus niger at 25 ug/ml by paper disc method; details: read-out: IZ; procedure, shortened: as §4
Aspergillus niger [22] = test: Antimicrobial activity against Aspergillus niger at 50 ug/ml by paper disc method; details: read-out: IZ; procedure, shortened: as §4
Aspergillus niger [23] = test: Antimicrobial activity against Aspergillus niger at 100 ug/ml by paper disc method; details: read-out: IZ; procedure, shortened: as §4
Escherichia coli [24] = test: Antimicrobial activity against Escherichia coli at 25 ug/ml by agar plate diffusion technique; details: read-out: IZ; procedure, shortened: as §3
Escherichia coli [25] = test: Antimicrobial activity against Escherichia coli at 50 ug/ml by agar plate diffusion technique; details: read-out: IZ; procedure, shortened: as §3
Escherichia coli [26] = test: Antimicrobial activity against Escherichia coli at 100 ug/ml by agar plate diffusion technique; details: read-out: IZ; procedure, shortened: as §3
Pseudomonas aeruginosa [27] = test: Antimicrobial activity against Pseudomonas aeruginosa at 25 ug/ml by agar plate diffusion technique; details: read-out: IZ; procedure, shortened: as §3
Pseudomonas aeruginosa [28] = test: Antimicrobial activity against Pseudomonas aeruginosa at 50 ug/ml by agar plate diffusion technique; details: read-out: IZ; procedure, shortened: as §3
Pseudomonas aeruginosa [29] = test: Antimicrobial activity against Pseudomonas aeruginosa at 100 ug/ml by agar plate diffusion technique; details: read-out: IZ; procedure, shortened: as §3

Row | Compound | IC50 [1] [µg/mL] | IC50 [2] [µg/mL] | IC50 [3] [µg/mL] | IC50 [4] [µg/mL] | inhibition [5] [%] | Time (Metaphire posthuma [6]) [min] | Time (Metaphire posthuma [7]) [min] | Time (Metaphire posthuma [8]) [min] | Time (Metaphire posthuma [9]) [min] | Time (Metaphire posthuma [10]) [min] | Time (Metaphire posthuma [11]) [min] | zone of inhibition at 25 µg/mL (Bacillus subtilis [12]) [mm] | zone of inhibition at 50 µg/mL (Bacillus subtilis [13]) [mm] | zone of inhibition at 100 µg/mL (Bacillus subtilis [14]) [mm] | zone of inhibition at 25 µg/mL (Candida albicans [18]) [mm] | zone of inhibition at 50 µg/mL (Candida albicans [19]) [mm] | zone of inhibition at 100 µg/mL (Candida albicans [20]) [mm] | zone of inhibition at 25 µg/mL (Aspergillus niger [21]) [mm] | zone of inhibition at 50 µg/mL (Aspergillus niger [22]) [mm] | zone of inhibition at 100 µg/mL (Aspergillus niger [23]) [mm] | further results
1 | O=C1O[C@H]([C@@H](O)CO)C(O)=C1O [ASCORBIC ACID] | 47 (≈ 267 µM) | 33 (≈ 187 µM) | 26 (≈ 148 µM) | 31 (≈ 176 µM) |  |  |  |  |  |  |  |  |  |  |  |  |  |  |  |  | 
2 | Cn1c(NN)nc(-c2cccs2)c(C#N)c1=O | 63 (≈ 255 µM) | 53 (≈ 214 µM) | 68 (≈ 275 µM) | 61 (≈ 247 µM) | 36.4 | 32.35 | 29.13 | 26.13 | 58.24 | 44.42 | 40.3 | 9.27 | 10.1 | 15.4 | 10.7 | 13.8 | 15.9 | 10.2 | 12.8 | 15.9 | zone of inhibition at 25 µg/mL (Staphylococcus aureus [15]): 9.12 mm; zone of inhibition at 50 µg/mL (Staphylococcus aureus [16]): 10.6 mm; zone of inhibition at 100 µg/mL (Staphylococcus aureus [17]): 13.4 mm
3 | COc1ccc(-c2nc(NN)n(C)c(=O)c2C#N)cc1 | 56 (≈ 206 µM) | 32 (≈ 118 µM) | 39 (≈ 144 µM) | 41 (≈ 151 µM) | 20.6 | 47.23 | 45.23 | 42.6 | 62.32 | 60.22 | 57.45 | 9.26 | 10.3 | 13.6 | 8.14 | 10.7 | 15.8 | 8.32 | 10 | 17 | zone of inhibition at 25 µg/mL (Escherichia coli [24]): 6.28 mm; zone of inhibition at 50 µg/mL (Escherichia coli [25]): 7.71 mm; zone of inhibition at 100 µg/mL (Escherichia coli [26]): 7.49 mm; zone of inhibition at 25 µg/mL (Pseudomonas aeruginosa [27]): 5 mm; zone of inhibition at 50 µg/mL (Pseudomonas aeruginosa [28]): 6.96 mm; zone of inhibition at 100 µg/mL (Pseudomonas aeruginosa [29]): 7.21 mm
4 | COc1cccc(-c2nc(SC)n(C)c(=O)c2C#N)c1OC | 67 (≈ 211 µM) | 43 (≈ 135 µM) | 48 (≈ 151 µM) | 54 (≈ 170 µM) | 38.2 | 75.54 | 57.18 | 41.47 | 83.02 | 60.44 | 56.08 | 10.4 | 14.4 | 20.3 | 10.5 | 13 | 19.5 | 9.25 | 12 | 19.7 | zone of inhibition at 25 µg/mL (Pseudomonas aeruginosa [27]): 5.86 mm; zone of inhibition at 50 µg/mL (Pseudomonas aeruginosa [28]): 8.25 mm; zone of inhibition at 100 µg/mL (Pseudomonas aeruginosa [29]): 9.93 mm
5 | Cn1c(NN)nc(-c2ccco2)c(C#N)c1=O | 65 (≈ 281 µM) | 58 (≈ 251 µM) | 78 (≈ 337 µM) | 64 (≈ 277 µM) | 36.6 | 43.73 | 40.73 | 37.52 | 61.58 | 57.48 | 50.98 | 10.8 | 13.3 | 14.2 | 8.26 | 10.2 | 16 | 9.82 | 10.1 | 17.6 | zone of inhibition at 25 µg/mL (Staphylococcus aureus [15]): 8.02 mm; zone of inhibition at 50 µg/mL (Staphylococcus aureus [16]): 10.5 mm; zone of inhibition at 100 µg/mL (Staphylococcus aureus [17]): 12.2 mm
6 | C[C@@H]1[C@H](O)[C@@H](C)/C=C/C=C/C=C/C=C/C=C/C=C/C=C/[C@H](O[C@@H]2O[C@H](C)[C@@H](O)[C@H](N)[C@@H]2O)C[C@@H]2O[C@](O)(C[C@@H](O)C[C@@H](O)[C@H](O)CC[C@@H](O)C[C@@H](O)CC(=O)O[C@H]1C)C[C@H](O)[C@H]2C(=O)O [AMPHOTERICIN B] |  |  |  |  |  |  |  |  |  |  |  |  |  |  | 12.9 | 15.3 | 23.1 | 14.9 | 17.1 | 26.1 | 
7 | O=C(O)Cc1ccccc1Nc1c(Cl)cccc1Cl |  |  |  |  | 83.3 |  |  |  |  |  |  |  |  |  |  |  |  |  |  |  | 
8 | CCCSc1ccc2[nH]c(NC(=O)OC)nc2c1 [ALBENDAZOLE] |  |  |  |  |  | 50.38 | 35.58 | 30.57 | 60.36 | 55.25 | 53.34 |  |  |  |  |  |  |  |  |  | 
9 | Cn1c(NN)nc(-c2cccc(O)c2O)c(C#N)c1=O | 44 (≈ 161 µM) | 29 (≈ 106 µM) | 31 (≈ 113 µM) | 34 (≈ 124 µM) | 28.8 | 52.22 | 48.56 | 45.65 | 66.22 | 63.98 | 60.27 | 11.5 | 14.5 | 22.1 | 9.35 | 13.8 | 18.7 | 7.06 | 8.44 | 15 | zone of inhibition at 25 µg/mL (Escherichia coli [24]): 8.72 mm; zone of inhibition at 50 µg/mL (Escherichia coli [25]): 8.16 mm; zone of inhibition at 100 µg/mL (Escherichia coli [26]): 10.2 mm; zone of inhibition at 25 µg/mL (Pseudomonas aeruginosa [27]): 8.1 mm; zone of inhibition at 50 µg/mL (Pseudomonas aeruginosa [28]): 10.1 mm; zone of inhibition at 100 µg/mL (Pseudomonas aeruginosa [29]): 12.9 mm
10 | CN(C)c1ccc(-c2nc(NN)n(C)c(=O)c2C#N)cc1 | 69 (≈ 243 µM) | 66 (≈ 232 µM) | 63 (≈ 222 µM) | 81 (≈ 285 µM) | 12.6 | 28.25 | 26.35 | 25.64 | 54.22 | 46.44 | 43.34 | 8.1 | 10.5 | 14.5 | 9.14 | 9 | 15.3 | 7.14 | 9.48 | 15.8 | zone of inhibition at 25 µg/mL (Escherichia coli [24]): 5.74 mm; zone of inhibition at 50 µg/mL (Escherichia coli [25]): 7.82 mm; zone of inhibition at 100 µg/mL (Escherichia coli [26]): 8.28 mm; zone of inhibition at 25 µg/mL (Pseudomonas aeruginosa [27]): 5.78 mm; zone of inhibition at 50 µg/mL (Pseudomonas aeruginosa [28]): 6.27 mm; zone of inhibition at 100 µg/mL (Pseudomonas aeruginosa [29]): 8.83 mm
